Paper PMC2900633 (Bioorganic & medicinal chemistry, 2008)

Assays:
[1] = tested on: Jurkat, PC3 and LNCaP cells; experiment: MTT assay, statements over all three cell lines; assay type: cell-based
LNCaP cells = experiment: MTT assay, LNCaP cells; assay type: cell-based; details: 24 h, ±10 μM
PC3 cells = experiment: Endogenous PS exposure, Annexin V-FITC flow cytometry; assay type: cell-based; details: scramblase 100 μM, 37°C, 2 hours, background value 2 %
Outline: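 PC3 cells were grown in Ham's F-12K with 10% FBS at 37°C, 5% CO2. At 90% confluency they were PBS-washed, trypsinised and resuspended in TES buffer at 1 × 10^5 cells/mL. Test compound (100 μM, from DMSO stock) was added for 2 h at 37°C. Cells were then stained in binding buffer with Annexin V-FITC plus 7AAD (500 ng/mL) for 15 min at 37°C. Flow cytometry excluded 7AAD-positive cells. Three independent experiments were run.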

erythrocytes = details: raised from 1 %, previous work, ref 8f; cited from earlier work

## Cc1ccc(S(=O)(=O)NCCN(CCNCc2ccccc2)CCNS(=O)(=O)c2ccc(C)cc2)cc1 [scramblase 16]
[1]
  LD50 (effect on mitochondrial reductase activity): > 15 µM
LNCaP cells
  LD50, LNCaP cells: 40 µM

## Cc1ccc(S(=O)(=O)NCCN(CCNC(=O)Nc2ccc(C(C)C)cc2)CCNS(=O)(=O)c2ccc(C)cc2)cc1 [scramblase 9]
PC3 cells
  fraction of Annexin-stained cells: < 5%

## Cc1ccc(S(=O)(=O)NCCN(CCNC(=O)Nc2ccc([N+](=O)[O-])cc2)CCNS(=O)(=O)c2ccc(C)cc2)cc1 [scramblase 2]
erythrocytes
  fraction of Annexin-stained cells, erythrocytes: 34%
PC3 cells
  fraction of Annexin-stained cells: < 5%

## Cc1ccc(S(=O)(=O)NCCN(CCNC(=O)Nc2ccc(C(F)(F)F)cc2)CCNS(=O)(=O)c2ccc(C)cc2)cc1 [scramblase 5]
PC3 cells
  fraction of Annexin-stained cells: 10%

## Cc1ccc(S(=O)(=O)NCCN(CCNC(=S)Nc2ccc(Cl)cc2)CCNS(=O)(=O)c2ccc(C)cc2)cc1 [scramblase 14]
[1]
  LD50 (effect on mitochondrial reductase activity): > 15 µM
LNCaP cells
  LD50, LNCaP cells: 15 µM

## Cc1ccc(S(=O)(=O)NCCN(CCNC(=O)[C@H](N)Cc2ccccc2)CCNS(=O)(=O)c2ccc(C)cc2)cc1.Cl [scramblase 15]
[1]
  LD50 (effect on mitochondrial reductase activity): > 15 µM
LNCaP cells
  LD50, LNCaP cells: 40 µM
